Experimental data reported in ChEMBL document CHEMBL4651341, “The discovery of a novel series of compounds with single-dose efficacy against juvenile and adult Schistosoma species” (PLoS Negl Trop Dis, 2021).
In brackets after ≈: the same amount, converted by molar mass.

What was measured:
[1] = Mean plasma concentration at 4h in Swiss albino male mice at […] per compound (administered orally in a mixture of 5 compounds to 3 mice) assessed by LCMS/MS.; assay type: ADME, organism-based; details: mouse, po
[2] = Mean volume of distribution at steady state in Swiss albino male mice at 1 mg/kg per compound (administered iv in a mixture of 5 compounds to 3 mice) assessed by LCMS/MS.; assay type: ADME, organism-based; details: mouse, in vivo, read-out: Volume
Outline: (§1)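 Male Swiss albino mice (~30 g), 3 per experiment, mostly dosed as mixtures of 5 compounds iv via the lateral tail vein. Vehicle: 10% DMSO/90% 50 mM Na2HPO4 with 0.5% Tween-80. Plasma stored at −20 °C and quantified by LC-MS after acetonitrile precipitation.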

[3] = Percentage of parent compound remaining after incubation for 90 minutes with cyropreserved mouse hepatocytes at a concentration of 1uM compound and […], determined by LCMS; assay type: ADME, tissue-based, Hepatocyte; details: cryopreserved mouse hepatocytes, read-out: Stability
Outline: (§2)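 Compound was incubated at 1 µM final (2 µM working solution mixed 1:1 with hepatocyte suspension) in supplemented KHB pH 7.4. Conditions: 37 °C, 5% CO2, gentle mixing, duplicates. Reaction quenched with ice-cold acetonitrile containing standard; analysed by LC-MS/MS. % remaining = AUC at t / AUC at T0.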

[4] = Solubility at 25 degC of compound (diluted from DMSO) in PBS at pH 7.4 determined after 24h (1h sonication, 22h shaking, 1h sonication) by LCMS/MS; assay type: physicochemical
[5] = Concentration of drug in plasma at 4h following oral drug adminstration at given dose. Determined by LCMS/MS; assay type: ADME, organism-based; details: CD1, mouse
Outline: (§3)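 Plasma sampled from the mice of the efficacy experiments, each animal sampled once: one animal per group at 1, 4 and 8 h, two per group at 24 h. Plasma prepared by acetonitrile protein precipitation and analysed by LC-MS against a 10-point calibration line spiked in blank matrix, with QCs at three or more levels.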

[6] = Concentration required to kill 50% HepG2 cells as detected by MTT staining; assay type: toxicity, cell-based; details: homo sapiens, read-out: TC50 (the source's name)
[7] = system: Schistosoma mansoni; assay: Concentration required to kill 50% of 21 day old worms 5 days after drug treatment.; assay type: functional, organism-based; details: Puerto Rican, 120 h
Outline: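 Juvenile S. mansoni (Puerto Rican strain) were perfused from CD1 mice 3 weeks post-infection and washed. They were cultured 6–8 per well in 200 µL DMEM with 2 mM glutamine, penicillin/streptomycin and 10% FCS at 37 °C, 5% CO2. Viability of individual worms was scored on day 5 after dosing (120 h).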

[8] = Mean plasma concentration at 24h in Swiss albino male mice at […] per compound (administered orally in a mixture of 5 compounds to 3 mice) assessed by LCMS/MS.; assay type: ADME, organism-based; details: mouse, po
[9] = Mean oral bioavailability in Swiss albino male mice at […] per compound (administered in a mixture of 5 compounds to 3 mice) assessed by LCMS/MS.; note: dose 2.5 mg/kg; assay type: ADME, organism-based; details: male, Swiss albino, mouse, in vivo, read-out: Bioavailability
[10] = system: Schistosoma mansoni; assay: Concentration required to kill 50% of 42 day old worms 5 days after drug treatment.; assay type: functional, organism-based; details: Puerto Rican, 120 h
Outline: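 Adult S. mansoni were perfused from CD1 mice 6 weeks post-infection and washed. They were cultured 3 pairs per well in 1 mL DMEM with 2 mM glutamine, penicillin/streptomycin and 10% FCS […] at 37 °C, 5% CO2. Viability of individual worms was scored on day 5 (120 h).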

[11] = system: Schistosoma mansoni; assay: Percentage of worms remaining following treatment of female CD1 mice infected with S. mansoni worms (21 day old - juvenile or 42 day old - adult) with compound by oral gavage. Worms were recovered by portal perfusion with citrate saline 8-14 days post treatment and counted. Percentages are from a mean of 5 or 6 animals.; assay type: functional, Mus musculus; design: concentration or dose not given beside the values
Outline: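 Female CD1 mice were infected subcutaneously with 150 cercariae and treated at day 21 (juvenile) or day 42 (adult). Single oral gavage, or two doses 12 h apart, given in 7% Tween-80/3% ethanol/water (sonicated) or in 1:19 DMSO:corn oil. Controls received vehicle only. Worm recoveries are group means, n = 5–6.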

[12] = Mean observed clearance in Swiss albino male mice at 1 mg/kg per compound (administered iv in a mixture of 5 compounds to 3 mice) assessed by LCMS/MS.; assay type: ADME, organism-based; details: male, Swiss albino, mouse, in vivo, read-out: Clearance (converted)
Outline: (§4)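 Male Swiss albino mice (~30 g), 3 per experiment, mostly dosed as mixtures of 5 compounds iv via the lateral tail vein. Vehicle: 10% DMSO/90% 50 mM Na2HPO4 with 0.5% Tween-80. Blood sampled at 5, 15, 30 min and 1, 2, 4, 8, 24 h. Plasma stored at −20 °C and quantified by LC-MS after acetonitrile precipitation.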

[13] = Mean AUC inf in Swiss albino male mice at 1 mg/kg per compound (administered iv in a mixture of 5 compounds to 3 mice) assessed by LCMS/MS.; assay type: ADME, organism-based; details: male, Swiss albino, mouse, in vivo; outline: as §4
[14] = Concentration of drug in plasma at 24h following oral drug adminstration at given dose. Determined by LCMS/MS; assay type: ADME, organism-based; details: CD1, mouse; outline: as §3
[15] = Mean time to peak plasma concentration in Swiss albino male mice at […] per compound (administered orally in a mixture of 5 compounds to 3 mice) assessed by LCMS/MS.; assay type: ADME, organism-based; details: mouse, po
[16] = Partition coefficient of compound between n-octanol and PBS (pH7.4); assay type: physicochemical; details: octanol/water, pH 7.4
Outline: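 Shake-flask method using octanol and PBS pH 7.4, each pre-saturated with the other. Compound was shaken 2 h at 850 rpm, 25 °C, then the phases were separated by centrifugation and both layers diluted and analysed by LC-MS/MS. LogD = log(octanol AUC × relative dilution / buffer AUC).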

[17] = Plasma protein binding determined at 10uM by LC-MS/MS.; details: mouse
[18] = Mean half-life in Swiss albino male mice at 1 mg/kg per compound (administered iv in a mixture of 5 compounds to 3 mice) assessed by LCMS/MS.; assay type: ADME, organism-based; details: mouse, in vivo; outline: as §1
[19] = Percentage of parent compound remaining after incubation for 30 minutes with cyropreserved mouse hepatocytes at a concentration of 1uM compound and […], determined by LCMS; assay type: ADME, tissue-based, Hepatocyte; details: cryopreserved mouse hepatocytes, read-out: Stability; outline: as §2
[20] = Plasma protein binding determined at 10uM by LC-MS/MS.; assay type: ADME, cell-free
Outline: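 Equilibrium dialysis of plasma spiked at 10 µM (0.1% DMSO) against PBS pH 7.4, 6 h at 37 °C, duplicates. Both chambers analysed by LC-MS/MS after acetonitrile precipitation. % free = buffer/plasma area ratio; recovery also calculated.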

[21] = Percentage of parent compound remaining after incubation for 30 minutes with cyropreserved human hepatocytes at a concentration of 1uM compound and 1 million cells/uL, determined by LCMS/MS; assay type: ADME, tissue-based, Hepatocyte; details: cryopreserved human hepatocytes, read-out: Stability; outline: as §2
[22] = Plasma protein binding determined at 1uM by LC-MS/MS.; assay type: ADME, cell-free; details: mouse
[23] = system: Schistosoma haematobium; assay: Concentration required to kill 50% of 84 day old worms 5 days after drug treatment.; assay type: functional, organism-based; details: Egyptian, 120 h

SMILES	concentration at 4 h [1]	Vd [2]	remaining at 1.5 h, 1 µM [3]	solubility kinetic at 24 h [4]	concentration at 4 h [5]	CC50 [6]	EC50 [7]	concentration at 24 h [8]	bioavailability [9]	EC50 [10]	Efficacy [11]	clearance [12]	AUC(0-inf) [13]	concentration at 24 h [14]	Tmax [15]	Lipophilicity [16]	Binding [17]	half-life [18]	remaining at 0.5 h, 1 µM [19]	Binding ([20]; human)	further results
CCc1nc2cnc(-c3ccc(F)c(C(F)(F)F)c3)cn2c1-c1ccc2[nH]ncc2c1F	676 ng/mL	1.37 L/kg	85%	1.83 µM (≈ 0.811 µg/mL)	705 ng/mL	13.1 µM	0.087 µM	21.4 ng/mL	82.7%	0.045 µM	89.6%	4.02 mL/min/kg	2080 ng·h/mL	50.5 ng/mL	120 min						
COc1ccc(-c2c(C(C)C)nc3cnc(-c4ccnc(N(C)C)c4)cn23)cc1O	1.11 ng/mL	2.98 L/kg		0.467 µM (≈ 0.188 µg/mL)			< 0.939 µM	0.1 ng/mL	6.57%			173 mL/min/kg	48.3 ng·h/mL		15 min	4.33 =	98.4537%	19.9 min	31.9%		
Fc1ccc(-c2cn3c(-c4ccc5[nH]ncc5c4F)c(C4CC4)nc3cn2)cc1C(F)(F)F	376 ng/mL	4.37 L/kg	79.5%	1.42 µM (≈ 0.647 µg/mL)	75 ng/mL	16.1 µM	0.0361 µM	176 ng/mL	95.8%	0.0507 µM	88%	3.43 mL/min/kg	2450 ng·h/mL	60.4 ng/mL	60 min	4.7 =		972 min	81.9%	100%	Binding ([20]; mouse): 100%; remaining at 0.5 h, 1 µM [21]: 95.2%
COc1ccc(-c2c(C(C)C)nc3cnc(-c4ccc(F)c(C(F)(F)F)c4)cn23)cc1O	5.08 ng/mL	3.75 L/kg		2.5 µM (≈ 1.11 µg/mL)			0.177 µM	0.1 ng/mL	8.28%	< 0.0488 µM		58.8 mL/min/kg	143 ng·h/mL		15 min	5.7 =	99.9485%	96 min	54.5%		
Oc1cc(F)c(-c2c(C3CC3)nc3cnc(-c4ccc(F)c(C(F)(F)F)c4)cn23)c(F)c1	680 ng/mL	1.94 L/kg	53%		1040 ng/mL	8.9 µM	0.0337 µM	151 ng/mL	69.6%	0.0443 µM	75%	2.25 mL/min/kg	3800 ng·h/mL	460 ng/mL	15 min	4.34 =			83.8%	100%	Binding ([20]; mouse): 99.975%; remaining at 0.5 h, 1 µM [21]: 42.1%
COc1ccc(-c2c(C)nc3ccc(-c4cccc(C(F)(F)F)c4)cn23)cc1O	0.1 ng/mL	3.65 L/kg		1.95 µM (≈ 0.777 µg/mL)			< 0.684 µM	0.1 ng/mL	1.48%			158 mL/min/kg	53.1 ng·h/mL		15 min	4.92 =	99.8676%		43%		
COc1ccc(-c2c(C3CC3)nc3cnc(-c4cccc(C(F)(F)F)c4)cn23)cc1O	1.88 ng/mL	4.58 L/kg		1.2 µM (≈ 0.51 µg/mL)			0.0625 µM	0.1 ng/mL	3.64%	0.0715 µM		108 mL/min/kg	77.9 ng·h/mL		15 min	4.62 =	99.9319%	62.4 min	41.3%		
Cc1nc2cnc(-c3ccc(F)c(C(F)(F)F)c3)cn2c1-c1c(F)cc(O)cc1F	289 ng/mL	2.91 L/kg		1.11 µM (≈ 0.47 µg/mL)		7.56 µM	0.124 µM	9.8 ng/mL	88.5%	0.118 µM		10.2 mL/min/kg	844 ng·h/mL		15 min	5.37 =		216 min	53.6%	99.9645%	Binding ([20]; mouse): 99.865%; remaining at 0.5 h, 1 µM [21]: 34.3%; Binding [22]: 99.8779%; EC50 [23]: 0.0415 µM
